# The list is not random: actives were taken first. Their share in the collection is about 3.4%.
# A3A deaminase: human APOBEC3A DNA deaminase inhibition; recombinant A3A, FAM/TAMRA ssDNA deamination fluorescence; inhibition, % at 20 µM; hit rate 0.41% among 330,000;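 active = at least 40% inhibition at 20 µM here, with at most 30% in a related deaminase screen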;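 also: plate controls were A3A with DMSO for no effect and wells lacking A3A enzyme for full effect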
# Target sequence (P31941 whole entry, looked up): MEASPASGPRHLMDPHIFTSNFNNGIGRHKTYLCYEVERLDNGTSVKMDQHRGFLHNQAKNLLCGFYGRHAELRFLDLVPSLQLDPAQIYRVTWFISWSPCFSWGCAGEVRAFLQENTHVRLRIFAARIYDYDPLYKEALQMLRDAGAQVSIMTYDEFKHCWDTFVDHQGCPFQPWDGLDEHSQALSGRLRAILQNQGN
# A3G deaminase: blocks human APOBEC3G single-stranded DNA deamination; Q9HC16; recombinant A3G, ssDNA deamination FAM/TAMRA fluorescence; inhibition, % at 20 µM; hit rate 0.28% among 330,000;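 active = inhibition of at least 40% at 20 µM, with no more than 30% in the related APOBEC3A deaminase screen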;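 also: plate controls were DMSO wells with A3G for no effect and wells lacking A3G enzyme for full effect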
# Target sequence (Q9HC16 whole entry, looked up): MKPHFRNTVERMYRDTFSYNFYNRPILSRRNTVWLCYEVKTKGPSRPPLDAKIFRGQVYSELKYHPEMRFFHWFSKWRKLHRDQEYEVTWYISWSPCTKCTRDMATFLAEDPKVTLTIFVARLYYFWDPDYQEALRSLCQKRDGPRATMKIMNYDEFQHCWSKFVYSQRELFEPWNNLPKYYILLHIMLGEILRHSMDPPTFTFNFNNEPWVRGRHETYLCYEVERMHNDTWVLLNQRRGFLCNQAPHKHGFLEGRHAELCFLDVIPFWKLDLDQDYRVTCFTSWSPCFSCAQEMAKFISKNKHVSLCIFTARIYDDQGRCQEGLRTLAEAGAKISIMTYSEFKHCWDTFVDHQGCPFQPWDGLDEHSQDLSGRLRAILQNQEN
# UCH37 DUB inh: human UCH37 deubiquitinating enzyme inhibition; Q9Y5K5; purified proteasome/UCH37, Ub-AMC cleavage fluorescence; inhibition, % (concentration not given with the values); hit rate 0.33% among 330,000; AID 588478;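 active = mean inhibition over replicate wells above about 20%, limit read from the data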;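 also: 0% = compound-free wells with enzyme and 100% = wells lacking proteasome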
#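 assay system = human UCH37 enzyme supplied as purified proteasome complex | amount = proteasome at 0.15 nM in the dispensed enzyme solution | schedule = 30 min compound-proteasome preincubation then 25 min substrate reaction, room temperature | measured by = fluorescence, ex 355 nm, em 460 nm | benchmarks = no-proteasome wells (full inhibition) and compound-free wells (no inhibition)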
# AHR act: human AHR activation; P35869; AHR-responsive luciferase reporter cells, luminescence; activation, % at 5 µM; hit rate 2.5% among 320,000; AID 2796; in the data active = activation above about 47%;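 also: 0% = vehicle wells and 100% = reference agonist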
# Arrestin-AP2 inh: blocks beta-arrestin peptide binding to AP2 adaptin; FITC-arrestin peptide / GST-AP2 beads, flow cytometry; AP2 beta2 appendage carries R879A mutation; inhibition, % at 10 µM; hit rate 0.31% among 340,000;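 active = inhibition above a set limit, near 3 SD of compounds lacking own fluorescence, cut at about 54% in these data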;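 also: plate controls were DMSO wells for no effect and 5 µM unlabelled arrestin peptide for full effect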
#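 Test system: GST-tagged AP2 beta2-adaptin appendage (R879A) on 4 µm glutathione beads; also added: fluorescein-tagged arrestin peptide at 50 nM final; timing: 12 min plus 1 h, RT; signal: flow cytometry, FL1 (488/535 nm); read-out: percent drop in bead-associated FITC signal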
# PolyA inh: inhibitors of polyadenylation in S. cerevisiae; S. cerevisiae SKY197-pL101 polyadenylation reporter, beta-gal luminescence; efflux-impaired pdr1/pdr3 knockout yeast; score 100 = 6 SD above DMSO; activity score, % at 12 µM; hit rate 0.02% among 300,000; AID 1875;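 active = lowest replicate activity score at least 50, where 100 means six control SD above control mean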;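 also: yeast exposed to compound for 9 h at 30 °C; higher score means more reporter readthrough which indicates perturbed polyadenylation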
# * = called active by the depositor; x = no result shown.
SMILES,A3A deaminase,A3G deaminase,UCH37 DUB inh,AHR act,Arrestin-AP2 inh,PolyA inh
O=S(=O)(Nc1nc2ccccc2nc1N1CCc2ccccc2C1)c1ccc(Cl)cc1,-5,-7,x,63*,4,-4
CSc1nc2sc3c(c2c(=O)[nH]1)CCC(C)C3 (stereo not drawn),-4,-10,2,69*,-9,-14
COc1ccccc1/C=C/C(=O)c1ccccc1,x,x,x,x,12,-14
Cc1nn(-c2nc3ccccc3s2)c(N)c1-c1ccc(Cl)cc1,-2,-3,2,77*,10,10
CC(=O)c1ccc2c(c1)N(C)c1ccccc1S2,4,-3,-2,4,12,-20
Cc1ccccc1C=NNc1ncnc2nc[nH]c12,x,x,9,x,x,x
O=C1Nc2ccccc2C1(O)CC(=NO)c1ccccc1 (stereo not drawn),x,x,3,x,x,x
CC1(C)CC(=O)C2=C(C1)NC(=O)NC2c1ccc(Cl)cc1 (stereo not drawn),-1,-10,-1,-2,-9,1
Brc1ccc(C2=Nn3c(nnc3-c3n[nH]c4c3CCC4)SC2)cc1,-3,-5,x,78*,-5,-5
Clc1ccc(-c2n[nH]c3c2Cc2ccccc2-3)cc1Cl,-3,-9,-1,60*,x,-7
O=C(CSCc1ccc(Cl)cc1)NN=Cc1c(Cl)cccc1Cl,x,x,1,x,x,x
Nc1ccc2c3c(cccc13)CC2,-7,-13,-165,55*,23,-3
CC(=NNc1nc(N2CCCCCC2)nc(N2CCCCCC2)n1)c1ccccc1,x,x,0,x,x,x
COCCNC(=S)N/N=C(\C)c1ccc(-n2ccnc2)cc1,-3,-5,x,87*,-5,26
COc1cc(C=NNC(=O)C(=O)NCC2CCCO2)ccc1O (stereo not drawn),x,x,9,x,x,x
NC(=O)N/N=C/c1ccc(-c2ccc([N+](=O)[O-])cc2)o1,-4,-7,x,21,31,-17
Cc1cc(C)cc(NC(=O)C(OC(=O)Cn2cnc3c2c(=O)n(C)c(=O)n3C)c2ccccc2)c1 (stereo not drawn),7,-10,0,9,-9,-1
CN1N=C2c3ccccc3CCCC2C1c1ccc(F)cc1 (stereo not drawn),1,-1,-4,49*,-9,-33
Clc1ccc(N2COC3c4cccc5cccc(c45)C32)cc1 (stereo not drawn),-1,-9,2,60*,-3,-26
CCOC(=O)C1(C)NC(c2cc(OC)c(OC)c(OC)c2)C2C(=O)N(CC)C(=O)C21 (stereo not drawn),1,-5,1,71*,7,-5
Cc1ccc(-n2c(=O)[nH]c3c(C(N)=O)nc(C(C)C)nc32)cc1,1,-6,1,17,15,-11
O=[N+]([O-])c1ccc(NN=C2CC3CC=CC23)cc1 (stereo not drawn),x,x,5,x,x,x
O=C(NC1CCCCCCC1)c1ccc2c(c1)OCO2,-3,-3,2,69*,-3,6
O=C(Nc1ccc2c(c1)OCO2)c1cnccn1,1,-5,7,66*,15,-9
COc1ccc(CC(=O)ON=C(N)c2ccc(Br)cc2)cc1OC,x,x,0,x,x,x
SMILES,A3A deaminase,A3G deaminase,UCH37 DUB inh,AHR act,Arrestin-AP2 inh,PolyA inh
C/C(C=NNC(=O)CSc1nc(C)cc(C)n1)=C/c1ccccc1,x,x,6,x,x,x
Cc1cc(C=NNC(=O)c2ccccc2F)c(C)n1-c1ccccc1,x,x,4,x,x,x
COc1ccc(C)cc1NC(=O)C(OC(=O)Cn1cnc2c1c(=O)n(C)c(=O)n2C)c1ccccc1 (stereo not drawn),-1,-4,5,53*,-1,-7
CC(=NNC(=O)Cn1ccc(C(F)(F)F)n1)c1ccc2c(c1)OCO2,x,x,1,x,x,x
COc1ccc(/C=N/NC(=O)CCn2c3ccccc3c3ccccc32)cc1O,-4,-11,x,6,4,0
Cc1ccc2nc(SCc3nnc(-c4ccccc4Br)o3)[nH]c2c1,0,-4,-2,52*,0,-13
c1ccc2c(c1)NC(c1ccncc1)n1c-2nc2ccccc21 (stereo not drawn),-2,-8,-45,70*,10,-3
CCC(C)NC(=O)CON=Cc1ccccc1OC(F)F (stereo not drawn),x,x,1,x,x,x
COc1cccc(C=Nn2cncn2)c1OCC#N,x,x,-8,x,x,x
O=C(N/N=C/c1oc(O)c2ccccc12)c1ccccc1O,-2,-3,x,11,35,-8
C(=N\Nc1nc2ccccc2[nH]1)/c1cccc2nccnc12,-1,-2,x,27,7,-1
S=C(NCCc1ccccc1)NN=CC1CCCCC1,x,x,1,x,x,x
COC(=O)CSc1nc2cc3c(cc2cc1C)OCO3,-3,-4,3,1,13,-24
CC1=NC(=O)C(N=Nc2ccccc2)N1c1ccccc1 (stereo not drawn),1,-7,0,23,17,-7
COc1cc([N+](=O)[O-])cc(C=NNC(=O)C(C)Nc2ccccc2C)c1O (stereo not drawn),x,x,20*,x,x,x
CCOc1ccc(S(=O)(=O)Nc2ccc(C(=O)N/N=C(\C)c3ccc(-n4ccnc4)cc3)cc2)cc1,-1,1,x,54*,5,6
Cc1nc2cc(NC(=O)C3COc4ccccc4O3)ccc2s1 (stereo not drawn),39,5,4,2,-5,8
Cn1c(NC(=O)c2cccnc2)nc2ccccc21,-1,-5,x,78*,-2,5
Cc1cc2ncn(/N=C/c3ccc4c(c3)OCO4)c2cc1C,-2,-5,x,55*,-13,-9
CC(=NNC(N)=S)c1ccc(-n2ccnc2)cc1,x,x,4,x,x,x
CCN1CCN(c2cc(C)c3cc(NC(=O)c4ccc5c(c4)OCO5)ccc3n2)CC1,1,-2,6,0,1,18
COCCOC(=O)N/C=C\c1nc2ccccc2c(=O)[nH]1,-2,-2,5,55*,11,0
COC(=O)c1ccc(COc2ccccc2C=NNC(=O)c2cccnc2)cc1,x,x,4,x,x,x
CCCC(C)c1nnc(NC(=O)COc2ccc3c(c2)OCO3)s1 (stereo not drawn),0,-13,2,53*,24,16
CCn1cc(Br)c(C(=O)Nc2ccc(OC)cc2)n1,0,-7,-1,24,8,4
SMILES,A3A deaminase,A3G deaminase,UCH37 DUB inh,AHR act,Arrestin-AP2 inh,PolyA inh
CCOc1cc2c3c(c1)C1(Nc4ccccc4S1)C(=O)N3C(C)(C)CC2C (stereo not drawn),-1,-4,4,3,-8,6
O=C(COC(=O)Cc1ccc(S(=O)(=O)N2CCOCC2)s1)Nc1ccc2c(c1)OCO2,0,-1,0,0,5,106*
O=C1CSC(=S)N1N=Cc1ccc2c(c1)OCCO2,x,x,10,x,x,x
Cc1ccc(-c2[nH]ncc2/C=N/n2c(C)nc3ccccc3c2=O)cc1,1,-7,x,61*,-3,10
CCOCC(=O)Nc1c(C(=O)Nc2ccc(OC)cc2OC)oc2ccccc12,0,-2,-298,67*,-6,-7
CC(C)(C)Cc1nnc(NC(=O)c2ccc3c(c2)OCO3)s1,0,37,0,49*,-6,3
c1ccc(-c2nccc(-c3ccc4c(c3)OCO4)n2)cc1,-2,-6,-7,79*,-46,-10
